# What was measured:
# Assay type in all cases: functional
# NCI-H460 = experiment: Cytotoxicity against human NCI-H460 cells
# Summary of the method: (§1)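 Tested in a 60-cell-line human tumor panel screen; the read-out is growth inhibition, reported as GI50 for each cell line.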
# M14 = experiment: Cytotoxicity against human M14 cells; summary of the method: as §1
# [1] = Cytotoxicity against human UO31 cells
# Summary of the method: (§2)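 Cell line run as part of the 60-cell-line screening panel; growth inhibition was reported as a GI50 for each line.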
# NCI-H23 = experiment: Cytotoxicity against human NCI-H23 cells; summary of the method: as §1
# HCT-116 = experiment: Cytotoxicity against human HCT116 cells; summary of the method: as §1
# HOP-62 = experiment: Cytotoxicity against human HOP62 cells; summary of the method: as §1
# [2] = Cytotoxicity against human HCT15 cells; summary of the method: as §1
# MDA-MB-468 = experiment: Cytotoxicity against human MDA-MB-468 cells; summary of the method: as §1
# SF-539 = experiment: Cytotoxicity against human SF539 cells; summary of the method: as §1
# T47D = experiment: Cytotoxicity against human T47D cells; summary of the method: as §2
# MCF7 = experiment: Cytotoxicity against human MCF7 cells; summary of the method: as §1
# KM12 = experiment: Cytotoxicity against human KM12 cells; summary of the method: as §1
# IGROV-1 = experiment: Cytotoxicity against human IGROV1 cells; summary of the method: as §1
# NCI-H226 = experiment: Cytotoxicity against human NCI-H226 cells; summary of the method: as §1
# NCI-H322M = experiment: Cytotoxicity against human NCI-H322M cells; summary of the method: as §1
# LOX IMVI = experiment: Cytotoxicity against human LOXIMVI cells; summary of the method: as §1
# HCC 2998 = experiment: Cytotoxicity against human HCC2998 cells; summary of the method: as §1
# SK-MEL-5 = experiment: Cytotoxicity against human SK-MEL-5 cells; summary of the method: as §1
# [3] = Cytotoxicity against human NCI-ADR-RES cells; summary of the method: as §1
# [4] = Cytotoxicity against human OVCAR5 cells; summary of the method: as §1
# [5] = Cytotoxicity against human UACC62 cells; summary of the method: as §2
# CAKI-1 = experiment: Cytotoxicity against human Caki1 cells; summary of the method: as §1
# COLO 205 = experiment: Cytotoxicity against human COLO205 cells; summary of the method: as §1
# ACHN = experiment: Cytotoxicity against human ACHN cells; summary of the method: as §1
# PC-3 = experiment: Cytotoxicity against human PC3 cells; summary of the method: as §1
# SK-MEL-2 = experiment: Cytotoxicity against human SK-MEL-2 cells; summary of the method: as §1
# CCRF-CEM = experiment: Cytotoxicity against human CCRF-CEM cells
# BT-549 = experiment: Cytotoxicity against human BT549 cells; summary of the method: as §1
# SNB-75 = experiment: Cytotoxicity against human SNB75 cells; summary of the method: as §2
# SK-OV-3 = experiment: Cytotoxicity against human SKOV3 cells; summary of the method: as §1
# [6] = Cytotoxicity against human OVCAR4 cells; summary of the method: as §1
# A549 = experiment: Cytotoxicity against human A549 cells; summary of the method: as §1
# MOLT-4 = experiment: Cytotoxicity against human MOLT4 cells; summary of the method: as §1
# SF-268 = experiment: Cytotoxicity against human SF268 cells; summary of the method: as §1
# MDA-MB-231 = experiment: Cytotoxicity against human MDA-MB-231 cells; summary of the method: as §1
# MDA-MB-435 = experiment: Cytotoxicity against human MDA-MB-435 cells; summary of the method: as §1
# [7] = Cytotoxicity against human OVCAR8 cells; summary of the method: as §1
# A498 = experiment: Cytotoxicity against human A498 cells; summary of the method: as §1
# DU-145 = experiment: Cytotoxicity against human DU145 cells; summary of the method: as §1
# 786-0 = experiment: Cytotoxicity against human 786-0 cells; summary of the method: as §1
# HL-60(TB) = experiment: Cytotoxicity against human HL-60(TB) cells
# Summary of the method: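 Tested within the NCI 60-cell-line screen, with GI50 as the read-out. Values are the average of two independent experiments. The lowest concentration tested was 10 nM.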
# K562 = experiment: Cytotoxicity against human K562 cells; summary of the method: as §1
# SNB-19 = experiment: Cytotoxicity against human SNB19 cells; summary of the method: as §1
# [8] = read-out: pLC50 (the source's name) (converted)
compound,measurement,setting,value
COc1cc(/C=C/c2cc(OC)c3c(CC=C(C)C)c[nH]c3c2)cc2c1O[C@]1(C)CC[C@@H](O)C(C)(C)[C@H]1C2,GI50,NCI-H460,0.372 µM
same,CC50,NCI-H460; [8],17 µM
same,TGI,NCI-H460; read-out: pTGI (converted),2.19 µM
same,GI50,M14,0.525 µM
same,CC50,M14; [8],46.8 µM
same,TGI,M14; read-out: pTGI (converted),2.82 µM
same,GI50,[1]; UO-31,0.437 µM
same,LC50,[1]; UO-31,56.2 µM
same,TGI,"[1]; UO-31, read-out: pTGI (converted)",6.92 µM
same,GI50,NCI-H23,0.646 µM
same,CC50,NCI-H23; [8],26.9 µM
same,TGI,NCI-H23; read-out: pTGI (converted),3.55 µM
same,GI50,HCT-116,0.417 µM
same,CC50,HCT-116; [8],57.5 µM
same,TGI,HCT-116; read-out: pTGI (converted),12.6 µM
same,GI50,HOP-62,0.0871 µM
same,CC50,HOP-62; [8],2.34 µM
same,TGI,HOP-62; read-out: pTGI (converted),0.479 µM
same,GI50,[2]; HCT-15,0.174 µM
same,CC50,"[2]; HCT-15, read-out: pLC50 (the source's name) (converted)",6.17 µM
same,TGI,"[2]; HCT-15, read-out: pTGI (converted)",1.35 µM
same,GI50,MDA-MB-468,0.195 µM
same,LC50,MDA-MB-468,10.5 µM
same,TGI,MDA-MB-468; read-out: pTGI (converted),1.1 µM
same,GI50,SF-539,0.0501 µM
same,CC50,SF-539; [8],2.51 µM
same,TGI,SF-539; read-out: pTGI (converted),0.309 µM
same,GI50,T47D,1.74 µM
same,CC50,T47D; [8],> 100 µM
same,TGI,T47D; read-out: pTGI (converted),17 µM
same,GI50,MCF7,0.398 µM
same,LC50,MCF7,19.1 µM
same,TGI,MCF7; read-out: pTGI (converted),3.72 µM
same,GI50,KM12,0.355 µM
same,CC50,KM12; [8],7.94 µM
same,TGI,KM12; read-out: pTGI (converted),1.7 µM
same,GI50,IGROV-1,1.66 µM
same,CC50,IGROV-1; [8],> 100 µM
same,TGI,IGROV-1; read-out: pTGI (converted),41.7 µM
same,GI50,NCI-H226,2.69 µM
same,CC50,NCI-H226; [8],32.4 µM
same,TGI,NCI-H226; read-out: pTGI (converted),9.77 µM
same,GI50,NCI-H322M,6.31 µM
same,CC50,NCI-H322M; [8],> 100 µM
same,TGI,NCI-H322M; read-out: pTGI (converted),39.8 µM
same,GI50,LOX IMVI,0.295 µM
same,CC50,LOX IMVI; [8],4.47 µM
same,TGI,LOX IMVI; read-out: pTGI (converted),1.29 µM
same,GI50,HCC 2998,2.51 µM
same,CC50,HCC 2998; [8],53.7 µM
same,TGI,HCC 2998; read-out: pTGI (converted),15.8 µM
same,GI50,SK-MEL-5,0.263 µM
same,CC50,SK-MEL-5; [8],1.48 µM
same,TGI,SK-MEL-5; read-out: pTGI (converted),0.676 µM
same,GI50,[3],2.88 µM
same,CC50,[3]; [8],> 100 µM
same,TGI,[3]; read-out: pTGI (converted),28.8 µM
same,GI50,[4]; OVCAR-5,1.55 µM
same,CC50,"[4]; OVCAR-5, read-out: pLC50 (the source's name) (converted)",51.3 µM
same,TGI,"[4]; OVCAR-5, read-out: pTGI (converted)",7.24 µM
same,GI50,[5]; UACC-62,0.229 µM
same,CC50,"[5]; UACC-62, read-out: pLC50 (the source's name) (converted)",9.12 µM
same,TGI,"[5]; UACC-62, read-out: pTGI (converted)",0.661 µM
same,GI50,CAKI-1,0.347 µM
same,LC50,CAKI-1,53.7 µM
same,TGI,CAKI-1; read-out: pTGI (converted),2.19 µM
same,GI50,COLO 205,0.219 µM
same,CC50,COLO 205; [8],1.55 µM
same,TGI,COLO 205; read-out: pTGI (converted),0.479 µM
same,GI50,ACHN,1.26 µM
same,LC50 (concentration killing 50% of cells),ACHN,49 µM
same,TGI,ACHN; read-out: pTGI (converted),15.1 µM
same,GI50,PC-3,0.24 µM
same,LC50,PC-3,> 100 µM
same,TGI,PC-3; read-out: pTGI (converted),17.4 µM
same,GI50,SK-MEL-2,0.331 µM
same,CC50,SK-MEL-2; [8],11 µM
same,TGI,SK-MEL-2; read-out: pTGI (converted),1.58 µM
same,GI50,CCRF-CEM,0.209 µM
same,CC50,CCRF-CEM; [8],> 100 µM
same,TGI,CCRF-CEM; read-out: pTGI (converted),0.851 µM
same,GI50,BT-549,0.355 µM
same,CC50,BT-549; [8],67.6 µM
same,TGI,BT-549; read-out: pTGI (converted),15.5 µM
same,GI50,SNB-75,0.0891 µM
same,CC50,SNB-75; [8],75.9 µM
same,TGI,SNB-75; read-out: pTGI (converted),2.69 µM
same,GI50,SK-OV-3,0.776 µM
same,LC50,SK-OV-3,67.6 µM
same,TGI,SK-OV-3; read-out: pTGI (converted),7.24 µM
same,GI50,[6]; OVCAR-4,2.45 µM
same,CC50,"[6]; OVCAR-4, read-out: pLC50 (the source's name) (converted)",> 100 µM
same,TGI,"[6]; OVCAR-4, read-out: pTGI (converted)",33.1 µM
same,GI50,A549,0.525 µM
same,CC50,A549; [8],50.1 µM
same,TGI,A549; read-out: pTGI (converted),12.9 µM
same,GI50,MOLT-4,0.155 µM
same,CC50,MOLT-4; [8],> 100 µM
same,TGI,MOLT-4; read-out: pTGI (converted),0.661 µM
same,GI50,SF-268,1.12 µM
same,CC50,SF-268; [8],91.2 µM
same,TGI,SF-268; read-out: pTGI (converted),14.5 µM
same,GI50,MDA-MB-231,0.269 µM
same,LC50,MDA-MB-231,30.9 µM
same,TGI,MDA-MB-231; read-out: pTGI (converted),2.4 µM
same,GI50,MDA-MB-435,0.646 µM
same,CC50,MDA-MB-435; [8],74.1 µM
same,TGI,MDA-MB-435; read-out: pTGI (converted),9.12 µM
same,GI50,[7]; OVCAR-8,3.8 µM
same,CC50,"[7]; OVCAR-8, read-out: pLC50 (the source's name) (converted)",74.1 µM
same,TGI,"[7]; OVCAR-8, read-out: pTGI (converted)",23.4 µM
same,GI50,A498,0.138 µM
same,CC50,A498; [8],5.25 µM
same,TGI,A498; read-out: pTGI (converted),0.603 µM
same,GI50,DU-145,2.04 µM
same,LC50 (50% lethal concentration),DU-145,46.8 µM
same,TGI,DU-145; read-out: pTGI (converted),15.1 µM
same,GI50,786-0,0.0501 µM
same,LC50 (concentration killing 50% of cells),786-0,0.891 µM
same,TGI,786-0; read-out: pTGI (converted),0.302 µM
same,GI50,HL-60(TB),0.191 µM
same,CC50,HL-60(TB); [8],85.1 µM
same,TGI,HL-60(TB); read-out: pTGI (converted),2.45 µM
same,GI50,K562,0.309 µM
same,CC50,K562; [8],> 100 µM
same,TGI,K562; read-out: pTGI (converted),1.38 µM
same,GI50,SNB-19,0.398 µM
same,CC50,SNB-19; [8],28.2 µM
same,TGI,SNB-19; read-out: pTGI (converted),4.17 µM

# — ChEMBL document CHEMBL3232844, “Synthesis and structure activity relationships of schweinfurthin indoles” (2014)
